Consider 57 molecules from PubChem BioAssay AID449763 (Sanford-Burnham Center for Chemical Genomics, 2010).

The structures appear in SMILES notation. Out of some 330,000 compounds screened, about 1,100 (0.33%) were called active. The sample holds actives, similar compounds and a random draw of the others, so the mix is not that of the screen.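 How the source made its calls: active means at 10 µM dose, activation of 40% or more, normalized to positive control; inactive means the rest.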

The nature of the assay: activators of apoptotic CHOP UPR arm, primary screen, cell-based, CHO-CHOP luciferase reporter, luminescence, uHTS (AID 449763).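 Further: 100% = tunicamycin at 10 µg/mL and 0% = DMSO alone.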 Conditions: at 10 µM, hits give high values, percent of tunicamycin response over DMSO baseline. A digest of the protocol: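 System: CHO CHOP reporter cells. Amount: 500 cells per well. Buffer or medium: F12 medium, 10% FBS. Compound dosing: one dose, 10 µM in 0.5% DMSO. Incubation: 6 h compound exposure at 37 °C after overnight seeding. Technique: Steady-Glo luciferase luminescence. Benchmarks: tunicamycin and DMSO controls.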
In the case of `CCOc1ccccc1CN1CCN(C2CCC2)CC1CCO` (configuration not stated), the activation is 1.34% (inactive).

Consider `C[C@H](CO)N1C[C@H](C)[C@@H](CN(C)C(=O)NC2CCCCC2)Oc2ccc(NC(=O)c3ccncc3)cc2C1=O`, for which the activation is 2.08% (inactive).

As for `Cc1ccc(CCCOC(=O)C[N+]2(C)CCCC2)cc1`, the activation was 1.65% (inactive).

Take `N#Cc1ccsc1NC(=O)CN1CCN(S(=O)(=O)c2cc(Cl)ccc2Cl)CC1`: the activation was -1.62% (inactive).

For `CC(C(=O)O)n1cnc2sc3c(c2c1=O)CCCC3` (configuration not stated), the activation was -0.91% (inactive).

For `Cc1ccc(NC(=O)C(=O)NCc2ccc(/C=N/NC(=O)c3c(C)nc4cc(C)ccn34)o2)cc1`, the activation was 4.97% (inactive).

As to `Cc1ccc(CS(=O)(=O)c2ncc(Cl)c(C(=O)Nc3nnc(C)s3)n2)cc1`, the activation is 26.4% (inactive).

On to `CC(C)CNC(=S)NNC(=O)c1ccccc1OC(F)F`, for which the activation is -0.805% (inactive).

Turning to `CCc1nnc(NC(=O)CSc2nnnn2-c2cccc(C(C)=O)c2)s1`, the activation is -1.47% (inactive).

With `O=C(c1c(F)cccc1F)N1CCN(S(=O)(=O)c2ccc3c(c2)OCCO3)CC1`, the activation was 2.02% (inactive).

With `Cc1cc2nc3n(c2cc1C)CC1CC(C(=O)NCCC(C)C)N(C)C31` (configuration not stated), the activation was -0.707% (inactive).

With `COc1ccc(C2=NOC(Cn3nc(C(=O)NCc4ccc5c(c4)OCO5)cc3-c3ccccc3)C2)cc1` (configuration not stated), the activation is 0.69% (inactive).

Consider `CN1CCNC(=O)C1CC(=O)N1CC=C(c2ccc(F)cc2)CC1` (configuration not stated), for which the activation is -1.29% (inactive).

Take `COc1cc(CC(=O)Nc2nc(-c3ccc(F)c(F)c3)cs2)cc(OC)c1OC`: the activation was 6.97% (inactive).

On to `O=S(=O)(NCCc1ccc(F)cc1)c1cccc2cccnc12`, for which the activation is 0.907% (inactive).

For `Cc1ccc(OCc2nnc(SC3CCc4ccccc4C3=O)n2C)cc1` (configuration not stated), the activation was 0.0439% (inactive).

As to `COc1ccc(C(=O)Nc2cc(S(=O)(=O)N3CCCC3)ccc2Cl)cc1`, the activation was 0.727% (inactive).

As to `CSc1nnc(NC(=O)c2nc(S(=O)(=O)Cc3ccc(C)cc3)ncc2Cl)s1`, the activation was 72.6% (active).

For the molecule `Cc1ccsc1C(=O)OCC(=O)c1cc(C)n(CC2CCCO2)c1C` (configuration not stated), the activation was -8.43% (inactive).

In the case of `CC1CC2=C(CC1/C=N/NC(N)=S)C(C)(C)CCC2` (configuration not stated), the activation was 67.6% (active).

With `CCc1ccc(N(C(=O)c2csnn2)C(C(=O)NC2CCCCC2)c2ccncc2)cc1` (configuration not stated), the activation is -1.98% (inactive).

For `CC(C)(C)Nc1nc(-c2ccccn2)nc2ccccc12`, the activation was 61.4% (active).

For the molecule `COc1c(C)cc(C(=O)C2CCCN(S(=O)(=O)c3c(C)noc3C)C2)cc1C` (configuration not stated), the activation is 3.35% (inactive).

Take `Cc1cc(C)nc(S/C=C/C(=O)c2ccccc2)n1`: the activation is 64.1% (active).

As for `Cc1cccc(C)c1NC(=O)C(Cl)C(=O)c1ccccc1` (configuration not stated), the activation is 52.9% (active).

On to `CSc1ccc(/C=C/C(=O)NC23CC4CC(CC(C4)C2)C3)cc1`, for which the activation was 6.51% (inactive).

Turning to `O=C(/C(=C/c1cccc(Cl)c1)c1nc2ccccc2[nH]1)c1ccccc1`, the activation is 349% (active).

Consider `Cc1ccc(NC(=S)NCCc2ccc(Cl)cc2)c(C)c1`, for which the activation is 1.96% (inactive).

For the molecule `COc1ccc(NC2CC(=O)N(C)C2=O)cc1` (configuration not stated), the activation was -2.21% (inactive).

With `O=C(NNS(=O)(=O)c1ccccc1)c1cnn(-c2ccc(Cl)cc2)c1C(F)(F)F`, the activation was 2.88% (inactive).

Consider `Cc1occc1C(=O)NC1CCCN(Cc2ccc(CC(C)C)cc2)C1` (configuration not stated), for which the activation is 1.93% (inactive).

`CC(CCn1cccn1)NC(=O)CCc1nnc(CCc2ccccc2)o1` (configuration not stated): the activation is -1.47% (inactive).

As for `N#Cc1ccc(Oc2ccc(C(F)(F)F)cc2NC(=O)c2ccc(F)cc2)cc1`, the activation was -0.147% (inactive).

Consider `CC(=O)Nc1ccc(NC(=O)C(C)OC(=O)c2ccccc2C(=O)c2ccc(Cl)c([N+](=O)[O-])c2)cc1` (configuration not stated), for which the activation is 12.1% (inactive).

For the molecule `CC(=O)c1ccc(NC(=O)c2ccc(-n3cncn3)c([N+](=O)[O-])c2)cc1`, the activation is 2.02% (inactive).

Take `O=C1CCN(C(=O)Nc2ccccc2)N1`: the activation is -2.23% (inactive).

Take `COc1ccc(N=C2SC(C(=O)Nc3ccc(F)cc3)CC(=O)N2C)cc1` (configuration not stated): the activation was -0.141% (inactive).

With `Cc1ccc(C)c(S(=O)(=O)N2CCN(c3ncnc4sccc34)CC2)c1`, the activation is 5.68% (inactive).

Consider `CC(C)=CCC/C(C)=C/C(=O)O`, for which the activation is 0.467% (inactive).

With `CCCC1CC(C)(C(=O)Cn2[nH]c(=O)ccc2=O)OC1=O` (configuration not stated), the activation was 1.35% (inactive).

On to `O=C(CSc1nnc(SCc2ccc(F)cc2)s1)Nc1ccc(C(=O)O)cc1`, for which the activation was -2.09% (inactive).

`CS(=O)(=O)N(Cc1ccccc1)c1ccc(C(=O)NN=C2CCCCCC2)cc1`: the activation was 43.7% (active).

As for `CCN(CC(=O)Nc1cccc(S(=O)(=O)N2CCCCC2)c1)Cc1ccccc1`, the activation is -0.441% (inactive).

For the molecule `COCCN(Cc1cc2cc3c(cc2nc1Cl)OCO3)C(=O)c1cccc(C)c1`, the activation was 2.77% (inactive).

In the case of `O=S(=O)(Nc1nccs1)c1ccc2c(c1)OCCO2`, the activation was -1.47% (inactive).

Take `O=C(COC(=O)CN1C(=O)C2CCCCC2C1=O)Nc1ccc(F)c(F)c1F` (configuration not stated): the activation is 1.69% (inactive).

As to `Fc1ccc2nc(-c3ccccc3)nc(SCc3nnc(-c4ccccc4)o3)c2c1`, the activation is 0.865% (inactive).

In the case of `COc1ccc(C(=O)NCC(=O)N/N=C/c2ccc([N+](=O)[O-])o2)cc1OC`, the activation was 113% (active).

Consider `CCOc1cc(NS(=O)(=O)c2ccc(OC)cc2)c(OCC)cc1NC(C)=O`, for which the activation is 1.17% (inactive).

Take `CCC(O)CNc1nc(-n2nc(C)cc2C)nc2sc3c(c12)CC(C)(C)OC3` (configuration not stated): the activation is -0.387% (inactive).

`CCCCOc1ccc(N(CC(=O)NCC2CCCO2)C(=O)CCC(=O)Nc2cc(C)ccn2)cc1` (configuration not stated): the activation was -1.23% (inactive).

Turning to `CC(=O)c1sc(N/N=C\c2ccc(C)cc2)nc1C`, the activation was 5.8% (inactive).

Consider `CCOC(=O)Nc1sc(C(=O)N(C)C)c(C)c1C(=O)OCC`, for which the activation is -4.31% (inactive).

Take `CCOC(=O)/C=c1\s/c(=C\c2ccc(C#N)cc2)c(=O)n1CC(=O)Nc1cccc(C)c1C`: the activation was 75.5% (active).

In the case of `N#Cc1cccc(NC(=O)COC(=O)c2ccccc2C(=O)c2ccc(Cl)c([N+](=O)[O-])c2)c1`, the activation is 105% (active).

`O=C(/C=C/Sc1ncn[nH]1)c1ccc(Cl)cc1`: the activation was -3.23% (inactive).

For the molecule `COC(=O)[C@]1(C)N[C@H](CN(C)C(=O)c2ccc(C(C)(C)C)cc2)[C@@H]2C(=O)N(C)C(=O)[C@@H]21`, the activation was 2.43% (inactive).
